The values below come from PMC2921709 (ChemMedChem, 2010).

SMILES strings stand for the structures. Like-named read-outs stand apart in the source and are kept apart here. Some results are limits rather than exact numbers.

One test has as its system K562. The experiment in a line: MTT growth inhibition, K562 chronic myelogenous leukemia cells. In kind it is cell-based, human. Conditions: read-out: GI50 K562. In a few lines: (§1)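 Cells seeded at 8 × 10^3 per well in 96-well plates and held 18 h at 37 °C, 5% CO2. Medium then replaced with test compound in complete medium at various concentrations for 72 h continuous exposure. Viability read by MTT. GI50 is the concentration giving 50% proliferation inhibition, from dose–response curves; mean ± SE of ≥3 independent experiments. Media: leukemia lines in RPMI-1640; solid-tumour lines in DMEM with penicillin G 115 U mL−1, streptomycin and 10% FBS.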

The test system of the next test is HL-60. The test is described as follows: MTT growth inhibition, HL-60 promyelocytic leukemia cells. Type of test: cell-based, human. Conditions: read-out: GI50 HL-60. In a few lines: as §1
In a further test the test system is Hep G2. The experiment in a line: MTT growth inhibition, HepG2 hepatoma cells. Conditions: read-out: GI50 Hep G2. In kind it is cell-based, human. In a few lines: as §1
A further test has as its system HeLa. The experiment in a line: MTT growth inhibition, HeLa cervix carcinoma cells. In kind it is cell-based, human. Conditions: read-out: GI50 HeLa. In a few lines:
as §1

The next test concerns HT-29. The test is described as follows: MTT growth inhibition, HT-29 colon adenocarcinoma cells. In kind it is cell-based, human. As to conditions: read-out: GI50 HT-29. In a few lines:
as §1

A further test concerns ML2. The test is described as follows: MTT growth inhibition, ML-2 myeloid leukemia cells. In kind it is cell-based, human. As to conditions: read-out: GI50 ML2. An outline of the steps: as §1
The test system of a further test is ARO. The test is described as follows: MTT growth inhibition, ARO anaplastic thyroid cells. Type of test: cell-based, human. As to conditions: read-out: GI50 ARO. An outline of the steps: as §1
The subject of test [1] is panel of human tumor cell lines. The experiment in a line: MTT growth inhibition, whole panel of human tumor cell lines. In kind it is cell-based. Conditions: 72 h, read-out: GI50, all cell lines tested. In a few lines: as §1
Test [2] has as its system Bovine brain tubulin (colchicine site). The experiment in a line: Inhibition of [3H]colchicine binding to tubulin. Conditions: tubulin 1 μM, [3H]colchicine 5 μM.
A further test deals with Bovine brain tubulin. The test is described as follows: Inhibition of tubulin polymerization. In kind it is biochemical. Conditions: read-out: Tubulin Assembly IC50; tubulin 10 μM; 20 min incubation; ± SD.
The test system of another test is IGROV. The test is described as follows: MTT growth inhibition, IGROV ovarian cancer cells. Type of test: cell-based, human. Conditions: read-out: GI50 IGROV; 72 h exposure, MTT; mean ± SE. An outline of the steps:
as §1

The test system of the next test is MCF-7. The experiment in a line: MTT growth inhibition, MCF-7 breast adenocarcinoma cells. In kind it is cell-based, human. As to conditions: read-out: GI50 MCF-7; 72 h exposure, MTT; mean ± SE. In a few lines:
as §1

The subject of another test is RS 4;11. The experiment in a line: MTT growth inhibition, RS 4. As to conditions: read-out: GI50 RS 4;11; 72 h exposure, MTT; mean ± SE. Type of test: cell-based, human. An outline of the steps:
as §1

A further test deals with Jurkat. The test is described as follows: MTT growth inhibition, Jurkat T-leukemia cells. Type of test: cell-based, human. As to conditions: read-out: GI50 Jurkat; 72 h exposure, MTT; mean ± SE. An outline of the steps:
as §1

Setting [3] is: Homo sapiens, Thyroid cell, 72 h.

The term GI50 denotes the concentration that inhibits growth by half. `O=c1c(-c2ccccc2)c[nH]c2ccc3[nH]ccc3c12` [Compound 33, 8-Phenyl-3H-pyrrolo[3,2-f]quinolin-9(6H)-one]: the concentration for 50% growth inhibition (GI50) in the test with K562 (Homo sapiens, K562, 72 h) is more than 50 µM; in the test on HL-60 (Homo sapiens, HL-60, 72 h), more than 50 µM; in the test with Hep G2 (Homo sapiens, HepG2, 72 h) it was more than 50 µM; in the test with HeLa (Homo sapiens, HeLa, 72 h), more than 50 µM; in the test with HT-29 (Homo sapiens, HT-29, 72 h), more than 50 µM; in the test with ML2 (Homo sapiens, ML-2, 72 h) it was more than 50 µM. The GI50 (with ARO (setting [3]); in test [1]) was more than 50 µM throughout.
Regarding `CCn1ccc2c3c(=O)c(-c4ccccc4)c[nH]c3ccc21` [Compound 34, 3-Ethyl-8-phenyl-3H-pyrrolo[3,2-f]quinolin-9(6H)-one], the GI50 in the test on K562 (Homo sapiens, K562, 72 h) is more than 50 µM; in the test on HL-60 (Homo sapiens, HL-60, 72 h), more than 50 µM; in the test with Hep G2 (Homo sapiens, HepG2, 72 h), more than 50 µM; with HeLa (Homo sapiens, HeLa, 72 h), more than 50 µM; in the test on HT-29 (Homo sapiens, HT-29, 72 h), more than 50 µM; with ML2 (Homo sapiens, ML-2, 72 h), more than 50 µM. Also, the GI50 (in the test with ARO (setting [3]); in test [1]) was more than 50 µM throughout.
With `O=c1c(-c2ccccc2)c[nH]c2ccc3c(ccn3CC3CC3)c12` [Compound 35], the GI50 in the test on K562 (72 h exposure, MTT, mean ± SE) is more than 50 µM; with HL-60 (72 h exposure, MTT, mean ± SE), more than 50 µM; in the test on Hep G2 (72 h exposure, MTT, mean ± SE), more than 50 µM; in the test with HeLa (72 h exposure, MTT, mean ± SE), more than 50 µM; with HT-29 (72 h exposure, MTT, mean ± SE), more than 50 µM; in the test with ML2 (72 h exposure, MTT, mean ± SE) it was more than 50 µM. Further, the GI50 with ARO (72 h exposure, MTT, mean ± SE) was more than 50 µM.
Turning to `CCn1ccc2c3c(=O)c(-c4cccc(OC)c4)c[nH]c3ccc21` [Compound 36, 3-Ethyl-8-(3-methoxyphenyl)-3H-pyrrolo[3,2-f]quinolin-9(6H)-one], the GI50 is more than 50 µM in the test on K562 (Homo sapiens, K562, 72 h); more than 50 µM in the test with HL-60 (Homo sapiens, HL-60, 72 h); more than 50 µM in the test on Hep G2 (Homo sapiens, HepG2, 72 h); more than 50 µM in the test on HeLa (Homo sapiens, HeLa, 72 h); more than 50 µM in the test on HT-29 (Homo sapiens, HT-29, 72 h); more than 50 µM in the test with ML2 (Homo sapiens, ML-2, 72 h). In addition, the concentration for 50% growth inhibition (GI50) with ARO (setting [3]) was more than 50 µM.
Consider `CCn1ccc2c3c(=O)c(-c4ccc(Br)cc4)c[nH]c3ccc21` [Compound 37, 8-(4-Bromophenyl)-3-ethyl-3H-pyrrolo[3,2-f]quinolin-9(6H)-one], for which the GI50 in the test on K562 (Homo sapiens, K562, 72 h) is more than 50 µM; in the test on HL-60 (Homo sapiens, HL-60, 72 h), more than 50 µM; in the test with Hep G2 (Homo sapiens, HepG2, 72 h), more than 50 µM; with HeLa (Homo sapiens, HeLa, 72 h), more than 50 µM; in the test on HT-29 (Homo sapiens, HT-29, 72 h), more than 50 µM; in the test on ML2 (Homo sapiens, ML-2, 72 h), more than 50 µM. For the same compound, in the test on ARO (setting [3]), the GI50 was more than 50 µM.
As usually defined, the IC50 is the concentration at which inhibition is half-maximal. With `CCn1ccc2c3c(=O)cc(-c4ccccc4)[nH]c3ccc21` [Compound 38, 3-ethyl-7-PPyQ, reference compound], the concentration for 50% growth inhibition (GI50) worked out at 0.001 ± 0.0001 µM with K562 (72 h exposure, MTT, mean ± SE); 0.0005 ± 2e-05 µM in the test with HL-60 (72 h exposure, MTT, mean ± SE); 0.05 ± 0.01 µM in the test with Hep G2 (72 h exposure, MTT, mean ± SE); 0.06 ± 0.01 µM with IGROV; 0.01 ± 0.008 µM in the test on HeLa (72 h exposure, MTT, mean ± SE); 0.03 ± 0.01 µM with HT-29 (72 h exposure, MTT, mean ± SE). The GI50 with ML2 (72 h exposure, MTT, mean ± SE) stood at 0.001 ± 0.0003 µM; in the test on MCF-7, 0.04 ± 0.01 µM; in the test on RS 4;11, 0.002 ± 0.0003 µM; in the test on Jurkat, 0.0005 ± 2e-05 µM; in the test on ARO (72 h exposure, MTT, mean ± SE) it was 0.03 ± 0.01 µM. Besides, the “Colchicine Binding Inhibition [%], 1 μM” value in test [2] (compound 1 μM) is on record as 34 ± 2%. Further, in test [2] (compound 5 μM), the “Colchicine Binding Inhibition [%], 5 μM” value is listed as 73 ± 0.7%. Besides, in the test with Bovine brain tubulin, the half-maximal inhibitory concentration (IC50) was 0.57 ± 0.02 µM.
